Assays:
Triticum aestivum [1] = assay: Inhibition of binding of HRP labeled WGA to immobilized N-acetyl-glucosamine relative to N-acetyl-glucosamine
Summary of the method: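 IC50 values come from the covalently immobilized GlcNAc ELLA (thiourea-linked spacer GlcNAc, WGA-HRP 1 μg mL⁻¹, 37 °C incubations, ABTS read at 405 nm, duplicate). β expresses potency relative to GlcNAc, with GlcNAc set to β = 1.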

Triticum aestivum [2] = assay: Inhibition of binding of HRP labeled WGA to immobilized porcine stomach […] relative to N-acetyl-glucosamine
Summary of the method: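 IC50 measured in the PSM-coated ELLA (WGA-HRP 1 μg mL⁻¹ final, 60 min pre-incubation with inhibitor, 90 min at 37 °C, ABTS read at 405 nm, duplicate). Relative potency β is the GlcNAc IC50 divided by the ligand IC50, with GlcNAc set to β = 1.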

[3] = Inhibition of binding of HRP labeled WGA to immobilized N-acetyl-glucosamine; parameters: species or system Triticum aestivum
Summary of the method: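 Covalent GlcNAc surface: amino plates activated with 0.5% 1,4-phenylene diisothiocyanate in DMSO for 3 h, then treated overnight with 1 mM spacer-linked GlcNAc amine at pH 10.1. Blocking was 1% BSA. WGA-HRP (1 μg mL⁻¹ final) was pre-incubated with inhibitor dilutions for 60 min at 37 °C, then incubated on the plates for 90 min at 37 °C. ABTS/H₂O₂ read at 405 nm. IC50 from % inhibition, duplicate.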

[4] = Inhibition of binding of HRP labeled WGA to immobilized porcine stomach […]; parameters: species or system Triticum aestivum
Summary of the method: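 Plates coated overnight at room temperature with porcine stomach mucin (4.12 μg mL⁻¹ in PBS, pH 7.3), then blocked with 1% BSA, 90 min at 37 °C. WGA-HRP (1 μg mL⁻¹ final) pre-incubated 60 min at 37 °C with serially diluted inhibitor, then 90 min at 37 °C on plates. ABTS/H₂O₂ read-out at pH 4.0, 30 min, stopped with H₂SO₄, A405. IC50 from % inhibition curves, duplicate.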

Row | SMILES | Activity (Triticum aestivum [1]) | Activity (Triticum aestivum [2]) | IC50 [3] | IC50 [4]
1 | CC(=O)N[C@H]1[C@H](OC/C=C\CO)O[C@H](CO)[C@@H](O)[C@@H]1O | 1.9 | 2 | 12 µM | 500 mM
2 | CC(=O)N[C@@H]1[C@@H](O)[C@H](O)[C@@H](CO)O[C@H]1O [N-ACETYLGLUCOSAMINE] |  | 1 | 23 µM | 1000 mM
3 | C=CCO[C@@H]1O[C@H](CO)[C@@H](O)[C@H](O)[C@H]1NC(C)=O | 2.3 | 3.6 | 10 µM | 280 mM
4 | CCCNC(=O)OC/C=C\CO[C@@H]1O[C@H](CO)[C@@H](O)[C@H](O)[C@H]1NC(C)=O |  | 4.2 |  | 240 mM

The next molecules have a lower IC50 [4] than those just listed; values first:

Row | Activity (Triticum aestivum [1]) | Activity (Triticum aestivum [2]) | IC50 [3] | IC50 [4] | SMILES
5 |  | 10 |  | 100 mM | CC(=O)N[C@H]1[C@H](OC/C=C\COC(=O)NCc2ccccc2)O[C@H](CO)[C@@H](O)[C@@H]1O
6 | 80 | 13 | 0.288 µM | 75 mM | CC(=O)N[C@H]1[C@H](OC/C=C\COC(=O)NCCCOCCOCCOCCCNC(=O)OC/C=C/CO[C@@H]2O[C@H](CO)[C@@H](O)[C@H](O)[C@H]2NC(C)=O)O[C@H](CO)[C@@H](O)[C@@H]1O
7 |  | 17 |  | 60 mM | CC(=O)N[C@H]1[C@H](OC/C=C\COC(=O)NCCCOCCCCOCCCNC(=O)OC/C=C\CO[C@@H]2O[C@H](CO)[C@@H](O)[C@H](O)[C@H]2NC(C)=O)O[C@H](CO)[C@@H](O)[C@@H]1O
8 |  | 25 |  | 40 mM | CC(=O)N[C@H]1[C@H](OC/C=C\COC(=O)NCCNCCNC(=O)OC/C=C\CO[C@@H]2O[C@H](CO)[C@@H](O)[C@H](O)[C@H]2NC(C)=O)O[C@H](CO)[C@@H](O)[C@@H]1O
9 | 420 | 40 | 0.055 µM | 25 mM | CC(=O)N[C@H]1[C@H](OC/C=C\COC(=O)NCCN(CCNC(=O)OC/C=C\CO[C@@H]2O[C@H](CO)[C@@H](O)[C@H](O)[C@H]2NC(C)=O)CCNC(=O)OC/C=C\CO[C@@H]2O[C@H](CO)[C@@H](O)[C@H](O)[C@H]2NC(C)=O)O[C@H](CO)[C@@H](O)[C@@H]1O
10 |  | 50 |  | 20 mM | CC(=O)N[C@H]1[C@H](OC/C=C\COC(=O)NCc2cccc(CNC(=O)OC/C=C\CO[C@@H]3O[C@H](CO)[C@@H](O)[C@H](O)[C@H]3NC(C)=O)c2)O[C@H](CO)[C@@H](O)[C@@H]1O
11 | 260 | 67 | 0.088 µM | 15 mM | CC(=O)N[C@H]1[C@H](OC/C=C\COC(=O)NCc2ccc(CNC(=O)OC/C=C\CO[C@@H]3O[C@H](CO)[C@@H](O)[C@H](O)[C@H]3NC(C)=O)cc2)O[C@H](CO)[C@@H](O)[C@@H]1O

— ChEMBL document CHEMBL1137542, “Probing multivalent carbohydrate-lectin interactions by an enzyme-linked lectin assay employing covalently immobilized carbohydrates” (Bioorg Med Chem, 2007)
